The source made the active and inactive calls. The rule behind the calls is not given here.
What was measured:
[1] = target: T1, Monoglyceride lipase (Homo sapiens) (UniProt Q99685); assay: Inhibition of human MGL expressed in […] cells using 2AG as substrate assessed as residual activity at 10 uM preincubated for 10 mins followed by substrate addition measured after 10 mins by HPLC analysis; type: cell-based
T1 sequence (whole entry): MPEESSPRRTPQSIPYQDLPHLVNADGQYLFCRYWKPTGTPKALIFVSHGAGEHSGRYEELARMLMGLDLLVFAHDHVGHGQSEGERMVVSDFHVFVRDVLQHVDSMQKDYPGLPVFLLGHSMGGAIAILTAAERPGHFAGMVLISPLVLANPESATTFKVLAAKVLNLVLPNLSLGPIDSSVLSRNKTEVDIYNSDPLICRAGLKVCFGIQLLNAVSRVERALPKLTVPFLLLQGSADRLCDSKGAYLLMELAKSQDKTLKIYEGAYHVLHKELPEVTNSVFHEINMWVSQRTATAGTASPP
Summary of the method: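 Lysates of HEK cells overexpressing hMGL, 2.5 μg protein per incubation, substrate at 50 μM. Compounds tested at 10 μM.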

[2] = target: T2, Lysophosphatidylserine lipase ABHD12 (Homo sapiens) (UniProt Q8N2K0); assay: Inhibition of human ABHD12 expressed in […] cells using 2-AG as substrate assessed as glycerol liberation at 1 uM preincubated for 30 mins followed by 2-AG addition measured for 90 mins by fluorescent glycerol assay relative to control; type: cell-based; parameters: scale not given: the % may be the effect or the level left
T2 sequence (whole entry): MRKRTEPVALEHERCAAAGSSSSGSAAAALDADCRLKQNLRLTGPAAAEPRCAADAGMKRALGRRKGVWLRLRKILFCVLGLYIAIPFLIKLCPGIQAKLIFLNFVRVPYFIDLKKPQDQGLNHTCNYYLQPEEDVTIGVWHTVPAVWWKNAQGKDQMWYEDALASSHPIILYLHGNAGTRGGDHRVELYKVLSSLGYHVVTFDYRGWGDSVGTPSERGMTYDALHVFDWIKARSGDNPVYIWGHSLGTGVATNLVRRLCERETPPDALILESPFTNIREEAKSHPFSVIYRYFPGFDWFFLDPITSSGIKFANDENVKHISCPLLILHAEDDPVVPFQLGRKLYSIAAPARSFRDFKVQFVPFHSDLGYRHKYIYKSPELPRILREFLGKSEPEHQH
Summary of the method: (§1)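 Lysates of HEK293 cells transiently overexpressing hABHD6 or hABHD12, 0.3 μg protein/well. Pretreated 30 min with DMSO or compound, then 2-AG added (12.5 μM final). Glycerol release coupled enzymatically to H2O2-dependent resorufin formation; fluorescence (ex 530/em 590 nm) followed kinetically for 90 min.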

[3] = target: Cannabinoid receptor 2 (Homo sapiens) (UniProt P34972); assay: Antagonist activity at human CBR2 assessed as [35S]GTPgammaS binding at 10 uM by […] assay relative to control; type: functional; parameters: scale not given: the % may be the effect or the level left
[4] = target: Cannabinoid receptor 1 (Homo sapiens) (UniProt P21554); assay: Agonist activity at CBR1 (unknown origin) assessed as [35S]GTPgammaS binding at 10 uM by […] assay relative to control; type: functional
[5] = target: T3, Fatty-acid amide hydrolase 1 (Homo sapiens) (UniProt O00519); assay: Inhibition of human FAAH expressed in African green monkey COS-7 cell membranes using [3H]-AEA as substrate assessed as residual activity at 10 uM preincubated for 10 mins followed by substrate addition measured after 10 mins by liquid scintillation counting analysis relative to control
T3 sequence (whole entry): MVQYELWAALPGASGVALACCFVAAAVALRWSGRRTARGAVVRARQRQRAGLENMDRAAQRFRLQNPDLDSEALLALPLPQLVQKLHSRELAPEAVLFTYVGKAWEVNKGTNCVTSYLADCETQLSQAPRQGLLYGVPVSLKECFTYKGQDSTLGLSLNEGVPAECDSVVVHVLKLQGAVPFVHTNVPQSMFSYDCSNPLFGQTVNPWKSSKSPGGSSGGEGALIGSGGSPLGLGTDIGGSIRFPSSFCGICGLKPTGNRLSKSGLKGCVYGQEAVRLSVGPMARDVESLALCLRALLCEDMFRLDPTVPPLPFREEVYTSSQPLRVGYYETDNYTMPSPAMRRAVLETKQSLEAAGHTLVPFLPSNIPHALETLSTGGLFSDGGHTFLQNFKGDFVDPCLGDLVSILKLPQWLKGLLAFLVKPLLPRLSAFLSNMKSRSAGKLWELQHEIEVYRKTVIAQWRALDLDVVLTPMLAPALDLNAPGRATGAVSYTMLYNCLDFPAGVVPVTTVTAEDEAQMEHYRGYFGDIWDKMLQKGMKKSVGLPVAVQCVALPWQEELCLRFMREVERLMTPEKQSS
Summary of the method: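 Membranes of COS-7 cells overexpressing hFAAH, 1 μg protein per incubation. Substrate 20 μM AEA including 10 nM [3H]AEA (60 Ci/mmol). Compounds tested at 10 μM.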

[6] = target: T4, Monoacylglycerol lipase ABHD6 (Homo sapiens) (UniProt Q9BV23); assay: Inhibition of human ABHD6 expressed in […] cells using 2-AG as substrate assessed as glycerol liberation at 1 uM preincubated for 30 mins followed by 2-AG addition measured for 90 mins by fluorescent glycerol assay relative to control; type: cell-based; parameters: scale not given: the % may be the effect or the level left; summary of the method: as §1
T4 sequence (whole entry): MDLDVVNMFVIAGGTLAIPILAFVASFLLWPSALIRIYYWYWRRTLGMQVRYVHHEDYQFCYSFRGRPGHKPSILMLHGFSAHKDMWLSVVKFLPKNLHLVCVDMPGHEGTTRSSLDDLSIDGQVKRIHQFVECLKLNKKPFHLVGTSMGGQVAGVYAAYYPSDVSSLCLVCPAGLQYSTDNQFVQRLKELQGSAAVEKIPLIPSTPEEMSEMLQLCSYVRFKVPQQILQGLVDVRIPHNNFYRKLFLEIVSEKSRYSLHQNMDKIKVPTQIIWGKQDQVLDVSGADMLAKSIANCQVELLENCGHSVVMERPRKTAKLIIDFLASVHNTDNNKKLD

[7] = target: Cannabinoid receptor 2 (Homo sapiens) (UniProt P34972); assay: Agonist activity at CBR2 (unknown origin) assessed as [35S]GTPgammaS binding at 10 uM by […] assay relative to control; type: functional
[8] = target: T5, G-protein coupled receptor 55 (Homo sapiens, UniProt Q9Y2T6); assay: Agonist activity at human GPR55 expressed in CHOK1 cells at 10 uM by pathHunter beta-arrestin assay relative to LPI; type: cell-based; conditions: CHO-K1
Summary of the method: (§2)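 PathHunter eXpress GPR55 CHO-K1 β-arrestin kit run per the kit protocol, compounds screened at 10 μM. Luminescence read and expressed as percentage of the signal from bovine liver LPI at 1 μM. Mean with range of two experiments, each done in duplicate.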

[9] = target: Cannabinoid receptor 1 (Homo sapiens) (UniProt P21554); assay: Antagonist activity at human CBR1 assessed as [35S]GTPgammaS binding at 10 uM by radiometric assay relative to control; parameters: scale not given: the % may be the effect or the level left
[10] = target: T5, G-protein coupled receptor 55; assay: Agonist activity at human GPR55 expressed in CHOK1 cells at 10 uM by pathHunter beta-arrestin assay relative to control; type: cell-based; conditions: CHO-K1; summary of the method: as §2
[11] = target: T5, G-protein coupled receptor 55; assay: Agonist activity at human GPR55 expressed in HEK293 cells assessed as calcium signalling at 10 uM by fura 2-based digital epifluorescence microscopy; type: functional, cell-based
[12] = target: T5, G-protein coupled receptor 55; assay: Agonist activity at human GPR55 expressed in Saccharomyces cerevisiae by beta-galactosidase reporter assay
[13] = target: T6, Sodium- and chloride-dependent glycine transporter 1 (Homo sapiens, UniProt P48067); assay: Inhibition of GlyT1 (unknown origin) expressed in HEK293 cells by scintillation proximity assay; type: cell-based
T6 sequence (P48067 whole entry): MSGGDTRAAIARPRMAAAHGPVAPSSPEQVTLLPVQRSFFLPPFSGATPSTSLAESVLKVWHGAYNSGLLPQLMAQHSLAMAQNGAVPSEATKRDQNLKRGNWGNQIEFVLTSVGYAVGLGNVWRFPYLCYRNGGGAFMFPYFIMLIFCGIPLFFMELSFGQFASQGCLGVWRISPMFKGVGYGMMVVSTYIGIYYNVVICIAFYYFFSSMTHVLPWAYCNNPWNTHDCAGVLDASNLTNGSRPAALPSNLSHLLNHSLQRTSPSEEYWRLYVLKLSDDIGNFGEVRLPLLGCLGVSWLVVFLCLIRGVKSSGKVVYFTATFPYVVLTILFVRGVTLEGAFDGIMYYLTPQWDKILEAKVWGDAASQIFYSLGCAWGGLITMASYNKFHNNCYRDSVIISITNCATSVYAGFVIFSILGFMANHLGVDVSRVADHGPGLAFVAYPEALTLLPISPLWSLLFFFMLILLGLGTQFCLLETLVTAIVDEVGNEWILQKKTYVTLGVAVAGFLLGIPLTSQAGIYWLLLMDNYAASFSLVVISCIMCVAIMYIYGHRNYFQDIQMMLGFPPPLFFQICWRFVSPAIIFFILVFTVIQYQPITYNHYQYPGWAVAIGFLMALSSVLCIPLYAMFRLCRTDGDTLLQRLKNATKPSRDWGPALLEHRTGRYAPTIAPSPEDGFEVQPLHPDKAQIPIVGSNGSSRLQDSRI

Sequence of Cannabinoid receptor 2 (Homo sapiens) (P34972 whole entry): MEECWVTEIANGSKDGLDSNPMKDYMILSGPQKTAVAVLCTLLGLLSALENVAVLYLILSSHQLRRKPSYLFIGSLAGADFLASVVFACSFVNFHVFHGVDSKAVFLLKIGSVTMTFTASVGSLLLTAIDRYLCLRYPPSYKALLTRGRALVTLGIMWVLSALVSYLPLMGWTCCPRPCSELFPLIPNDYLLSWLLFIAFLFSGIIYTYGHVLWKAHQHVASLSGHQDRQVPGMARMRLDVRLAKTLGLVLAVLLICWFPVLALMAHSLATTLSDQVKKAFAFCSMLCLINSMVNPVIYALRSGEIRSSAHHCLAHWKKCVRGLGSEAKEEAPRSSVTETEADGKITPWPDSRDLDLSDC
Sequence of Cannabinoid receptor 1 (Homo sapiens) (P21554 whole entry): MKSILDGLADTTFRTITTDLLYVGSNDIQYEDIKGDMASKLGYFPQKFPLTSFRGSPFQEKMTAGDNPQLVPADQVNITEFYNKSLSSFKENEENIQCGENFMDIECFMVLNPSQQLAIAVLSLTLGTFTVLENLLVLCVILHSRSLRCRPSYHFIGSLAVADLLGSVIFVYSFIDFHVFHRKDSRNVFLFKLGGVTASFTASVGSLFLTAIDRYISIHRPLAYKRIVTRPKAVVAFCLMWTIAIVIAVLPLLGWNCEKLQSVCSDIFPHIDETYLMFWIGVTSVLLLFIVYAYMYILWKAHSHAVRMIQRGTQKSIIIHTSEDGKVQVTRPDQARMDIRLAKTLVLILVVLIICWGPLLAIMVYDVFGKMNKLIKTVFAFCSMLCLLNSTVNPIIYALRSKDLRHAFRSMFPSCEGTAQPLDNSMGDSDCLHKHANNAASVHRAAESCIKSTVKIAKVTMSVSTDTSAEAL
T5 sequence (Q9Y2T6 whole entry): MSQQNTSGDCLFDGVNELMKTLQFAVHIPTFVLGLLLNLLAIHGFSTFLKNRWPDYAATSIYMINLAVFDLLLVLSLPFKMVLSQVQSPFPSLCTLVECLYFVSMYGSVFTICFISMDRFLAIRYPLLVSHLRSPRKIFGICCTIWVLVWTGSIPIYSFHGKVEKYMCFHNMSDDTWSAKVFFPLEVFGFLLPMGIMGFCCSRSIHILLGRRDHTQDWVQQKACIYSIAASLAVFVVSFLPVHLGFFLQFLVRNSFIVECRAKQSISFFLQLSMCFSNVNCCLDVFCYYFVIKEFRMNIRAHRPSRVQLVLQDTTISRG

Activity [1] [%]	Activity [2] [%]	Activity [3] [%]	Activity [4] [%]	Activity [5] [%]	Activity [6] [%]	Activity [7] [%]	Activity [8] [%]	Activity [9] [%]	Activity [10] [%]	Activity [11]	EC50 [12] [nM]	IC50 [13] [nM]	SMILES
102	101	106	103	85	99	96	90	94	132	inactive	–	–	O=C(NC(=S)Nc1ccc(S(=O)(=O)NCCc2c[nH]c3ccccc23)cc1)c1ccc(-c2ccccc2)cc1
–	–	–	–	–	–	–	–	–	–	–	158	10000	CS(=O)(=O)c1ccc(-c2ccc(F)cc2)c(C(=O)N2CCN(c3ccc(N)cc3F)CC2)c1
–	–	–	–	–	–	–	–	–	–	–	316	20	COC(C)c1ccc(N2CCN(C(=O)c3cc(S(C)(=O)=O)ccc3-c3ccc(F)cc3)CC2)c(F)c1 (stereo unspecified)
98	100	95	100	93	103	95	107	98	157	inactive	–	–	O=C(NC(=S)Nc1ccc(S(=O)(=O)NCc2ccc(I)cc2)cc1)c1ccc(-c2ccccc2)cc1

— ChEMBL document CHEMBL3745614, “Potent and selective N-(4-sulfamoylphenyl)thiourea-based GPR55 agonists” (Eur J Med Chem, 2016)
